Experimental data from different studies.

| Structure (SMILES) | target or system | assay | test system | conditions | measurement | result |
| --- | --- | --- | --- | --- | --- | --- |
| COc1ccc(-c2c(Nc3ccccn3)[nH]c3c(C4=CCCCC4)c(-c4ccccc4)nn3c2=O)cc1 | – | – | human, plasma | oral, 150 mg once daily, multiple doses, patients | Cmax | 4960 ng/mL |
| O=C(Nc1ccc(Cl)cc1)Nc1cccc(-c2cn(Cc3ccc(Cl)cc3)nn2)c1 | L02 | cell growth or viability, CCK-8 | – | 50 µM, 72 h | viability | 102% |
| COc1ccc(NC(=O)Nc2ccc(-c3cn(Cc4cccc(Cl)c4)nn3)cc2)cc1 | L02 | cell growth or viability, CCK-8 | – | 50 µM, 72 h | viability | 114% |
| CC(C)n1c(C2CCNCC2)nc2c([N+](=O)[O-])c(Br)c(Br)cc21 | – | – | human, plasma | oral, 150 mg, patients | Cmax | 249 ng/mL |
| O=C(NCc1cn(Cc2cccc(Cl)c2)nn1)Nc1ccc(Cl)cc1 | L02 | cell growth or viability, CCK-8 | – | 50 µM, 72 h | viability | 100% |
| CCONC(=O)N1CCC[C@H](C(=O)NCc2nc(-c3ccc(C#N)cc3)cs2)C1 | – | – | Caco-2 | – | efflux ratio | 6.9 |
| COc1ccc(NC(=O)NCc2cn(Cc3ccc(Br)cc3)nn2)cc1 | L02 | cell growth or viability, CCK-8 | – | 50 µM, 72 h | viability | 119% |
| O=C(COc1ccc(Cl)cc1)NC12CC(c3nnc([C@H]4C[C@@H](OC(F)(F)F)C4)o3)(C1)C2 | – | – | human, plasma | oral, 100 mg, multiple doses, once daily, steady state, healthy volunteers | Cmax | 5.39 µM |
| COc1ccc(NC(=O)Nc2ccc(-c3cn(Cc4ccc(Br)cc4)nn3)cc2)cc1 | L02 | cell growth or viability, CCK-8 | – | 50 µM, 72 h | viability | 91.1% |
| O=C(NCc1cn(Cc2ccc(Cl)cc2)nn1)Nc1ccc(Cl)cc1 | L02 | cell growth or viability, CCK-8 | – | 50 µM, 72 h | viability | 127% |
| COc1ccc(NC(=O)NCc2cn(Cc3ccccc3C)nn2)cc1 | L02 | cell growth or viability, CCK-8 | – | 50 µM, 72 h | viability | 124% |
| COc1ccc2c(c1)CN(C(=O)CCN1CCC(Cc3ccccc3)CC1)CC[S@@+]2[O-] | – | – | male human, plasma | intravenous, 0.05 mg/kg, healthy volunteers | Cmax | 130 ng/mL |
